In ChEMBL document CHEMBL2029215, “Synthesis, reactive oxygen species generation and copper-mediated nuclease activity profiles of 2-aryl-3-amino-1,4-naphthoquinones” (Bioorg Med Chem Lett, 2012):
Calls of active or inactive are those of the source. The calls are words filed in the database; no cut-off is given here.

What was measured:
[1] = Superoxide release activity in potassium phosphate buffer at pH 7.4 and 25 uM after 30 mins by […]
How it was run: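 Compound incubated in pH 7.4 buffer. Superoxide detected by luminol-based chemiluminescence.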

Nucleic Acid [2] = assay: Induction of DNA damage in Escherichia coli pBR322 assessed as supercoiled DNA cleavage at 1 uM after 24 hrs by agarose gel electrophoresis in presence of Cu2+; format: nucleic-acid assay
How it was run: (§1)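 Concentration course of 1–10 µM compound with an equimolar amount of Cu(II). Mixture holds 100 ng supercoiled pBR322 plasmid (form I) in 10 mM MOPS, pH 7.4, incubated 37 °C for 24 h. Cleavage to nicked form II read on gel against a DNA-only lane.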

[3] = Superoxide release activity in potassium phosphate buffer at pH 7.4 and 25 uM after 30 mins by […] in presence of superoxide dismutase
How it was run: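 Compound incubated in pH 7.4 buffer with superoxide dismutase present. Superoxide read by luminol-based chemiluminescence.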

Nucleic Acid [4] = assay: Induction of DNA damage in Escherichia coli pBR322 assessed as supercoiled DNA cleavage at 10 uM after 24 hrs by agarose gel electrophoresis in presence of Cu2+; format: nucleic-acid assay; how it was run: as §1
Nucleic Acid [5] = assay: Induction of DNA damage in Escherichia coli pBR322 assessed as supercoiled DNA cleavage at 25 uM after 24 hrs by agarose gel electrophoresis in presence of Cu2+; format: nucleic-acid assay
How it was run: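 Compound with Cu(II) at 1:1, no added reducing agent. Mixture holds 100 ng form I pBR322 in 10 mM MOPS, pH 7.4, incubated 37 °C for 24 h. Supercoiled-to-nicked (form II) cleavage read on gel against a DNA-only lane.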

[6] = Hydrogen peroxide release activity in potassium phosphate buffer at pH 7.4 after 60 mins by […] based colorimetric assay in presence of catalase; format: physicochemical; details: pH 7.4, 1 h
How it was run: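 Compound incubated at pH 7.4 for 1 h. Reaction mixture then treated with catalase before the xylenol orange colorimetric read-out for H2O2.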

Nucleic Acid [7] = assay: Induction of DNA damage in Escherichia coli pBR322 assessed as supercoiled DNA cleavage at 25 uM after 24 hrs by agarose gel electrophoresis; format: nucleic-acid assay
How it was run: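 Compound at 25 µM without Cu(II) and with no added reducing agent, incubated with supercoiled pBR322 plasmid DNA. Damage assessed as cleavage of supercoiled form on gel.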

[8] = Hydrogen peroxide release activity in potassium phosphate buffer at pH 7.4 after 60 mins by […] based colorimetric assay; format: physicochemical; details: pH 7.4, 1 h
How it was run: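 Compound incubated in pH 7.4 buffer for 1 h. H2O2 then estimated with a xylenol orange-based colorimetric method.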

O=C1C(c2ccccc2)=C(N2CCCC2)C(=O)c2ccccc21
Activity [1]: Active | Activity (Nucleic Acid [2]): Active | Activity [3]: Active | Activity (Nucleic Acid [4]): Active | Activity (Nucleic Acid [5]): Active | Activity [6]: Active | Activity (Nucleic Acid [7]): inactive

C=CCNC1=C(c2ccccc2)C(=O)c2ccccc2C1=O
Activity [8]: < 2 µM

COc1ccc(CNC2=C(c3ccccc3)C(=O)c3ccccc3C2=O)cc1
Activity [8]: < 2 µM

O=C1C(NCc2ccc(Cl)cc2)=C(c2ccccc2)C(=O)c2ccccc21
Activity [8]: < 2 µM

COc1ccc(NC2=C(c3ccccc3)C(=O)c3ccccc3C2=O)cc1
Activity [8]: < 2 µM

O=C1C(c2ccccc2)=C(N2CCCCC2)C(=O)c2ccccc21
Activity (Nucleic Acid [5]): Active | Activity (Nucleic Acid [7]): inactive

CN(C)CCNC1=C(c2ccccc2)C(=O)c2ccccc2C1=O
Activity [8]: < 2 µM

COc1ccccc1C1=C(N2CCCC2)C(=O)c2ccccc2C1=O
Activity [8]: Active | Activity (Nucleic Acid [5]): Active | Activity [6]: Active | Activity (Nucleic Acid [7]): inactive

O=C1C(NCc2ccccc2)=C(c2ccccc2)C(=O)c2ccccc21
Activity [8]: < 2 µM | Activity (Nucleic Acid [5]): Active | Activity (Nucleic Acid [7]): inactive

CCCNC1=C(c2ccccc2)C(=O)c2ccccc2C1=O
Activity [8]: < 2 µM | Activity (Nucleic Acid [5]): Active | Activity (Nucleic Acid [7]): inactive

O=C1C(Nc2ccc([N+](=O)[O-])cc2)=C(c2ccccc2)C(=O)c2ccccc21
Activity [8]: < 2 µM

NC1=C(c2ccccc2)C(=O)c2ccccc2C1=O
Activity [8]: < 2 µM

CCCCNC1=C(c2ccccc2)C(=O)c2ccccc2C1=O
Activity [8]: < 2 µM

O=C1C(Nc2ccccc2)=C(c2ccccc2)C(=O)c2ccccc21
Activity [8]: < 2 µM | Activity (Nucleic Acid [5]): Active | Activity (Nucleic Acid [7]): inactive

O=C1C(c2ccc(F)cc2)=C(N2CCCC2)C(=O)c2ccccc21
Activity [8]: Active | Activity (Nucleic Acid [5]): Active | Activity [6]: Active | Activity (Nucleic Acid [7]): inactive

C1CCNC1 [PYRROLIDINE]
Activity [1]: inactive | Activity [8]: Not Active

CN1CCCC1 [N-METHYL PYRROLIDINE (NMP)]
Activity [1]: inactive | Activity [8]: Not Active

COc1ccc(C2=C(N3CCCC3)C(=O)c3ccccc3C2=O)cc1
Activity [8]: Active | Activity (Nucleic Acid [5]): Active | Activity [6]: Active | Activity (Nucleic Acid [7]): inactive
